What was measured:
K562 [1] = test: Tested for the influence on the ribonucleotide (GTP) concentration in myelogenous leukemia K562 cell culture.; assay type: functional, Homo sapiens
Procedure, shortened: (§1)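 Cultured K562 cells given 100 µM compound (2 µM for reference furanoside) or saline for 2 h at 37 °C, then centrifuged, washed once in cold saline and extracted with cold 10% trichloroacetic acid before nucleotide pool measurement.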

K562 [2] = test: Concentration required to inhibit 50% of the cell proliferation of the Human myelogenous leukemia K562 cells.; assay type: functional, cell-based
Procedure, shortened: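 K562 cells in log phase (RPMI 1640 + 10% FBS, 5% CO2, 37 °C), seeded at 1 × 10⁵ cells/mL and exposed continuously to compounds (0.5-100 µM, in saline) or saline for 48 h. Cells counted by Coulter counter; inhibition = % reduction in proliferation versus saline; IC50 = concentration giving 50% inhibition at 48 h.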

K562 [3] = test: Tested for the influence on the ribonucleotide (IMP) concentration in myelogenous leukemia K562 cell culture.; assay type: functional, Homo sapiens; procedure, shortened: as §1
[4] = target: Inosine-5'-monophosphate dehydrogenase (IMPDH) (Homo sapiens) (UniProt P20839+P12268); test: Inhibitory activity against Inosine-5'-monophosphate dehydrogenase in human myelogenous leukemia K562 cells in culture.; assay type: cell-based; conditions: concentration not given here
Chain of Inosine-5'-monophosphate dehydrogenase (IMPDH) (Homo sapiens) (P20839 whole entry, looked up, other chains not shown): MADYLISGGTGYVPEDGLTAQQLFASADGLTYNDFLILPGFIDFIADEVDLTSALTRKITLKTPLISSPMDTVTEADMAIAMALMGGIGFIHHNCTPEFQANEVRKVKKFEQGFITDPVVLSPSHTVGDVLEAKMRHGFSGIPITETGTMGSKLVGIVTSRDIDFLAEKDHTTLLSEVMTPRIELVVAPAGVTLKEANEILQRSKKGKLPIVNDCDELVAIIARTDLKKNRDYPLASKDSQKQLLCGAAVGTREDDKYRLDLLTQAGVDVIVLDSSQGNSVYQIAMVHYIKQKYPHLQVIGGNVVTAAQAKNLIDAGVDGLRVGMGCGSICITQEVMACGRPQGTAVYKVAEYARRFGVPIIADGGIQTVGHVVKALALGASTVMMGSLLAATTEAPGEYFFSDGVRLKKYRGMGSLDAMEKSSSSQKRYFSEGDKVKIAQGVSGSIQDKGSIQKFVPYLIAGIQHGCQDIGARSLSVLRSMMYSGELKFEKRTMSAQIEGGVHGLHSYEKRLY

Work on `NC(=O)c1csc([C@@H]2O[C@H](CO)[C@@H](O)[C@H]2O)c1` yielded a Control (K562 [1]) of 96.6%, an IC50 (K562 [2]) of 1.7 µM and a Control (K562 [3]) of 112%. The inhibition [4] was 76%.
For `NC(=O)c1coc([C@@H]2S[C@H](CO)[C@H](O)C2O)c1` (stereo not given in full) [FURANTHIOFURIN], the Control (K562 [1]) was 66.1%, the IC50 (K562 [2]) was 4700 µM and the Control (K562 [3]) was 105%.
`NC(=O)c1csc([C@@H]2S[C@H](CO)[C@H](O)C2O)c1` (stereo not given in full) [THIOPHENTHIOFURIN] gave a Control (K562 [1]) of 83.9%, an IC50 (K562 [2]) of 67 µM and a Control (K562 [3]) of 111%.
